Data taken from ChEMBL document CHEMBL1125418, “Antimycobacterial activity of a series of pyrazinoic acid esters” (1992).
In brackets after ≈: the same amount, converted by molar mass.

Assays:
Format in all cases: functional
[1] = tested on: Mycobacterium tuberculosis variant bovis; test: In vitro activity against Mycobacterium. tuberculosis (strain type-ATCC 27289).at pH 5.8
Method in brief: (§1)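 Middlebrook 7H10 agar plus 10% OADC at pH 5.8 in compartmented plates, with serial twofold dilutions from 200 to 3.12 µg/mL. Plates were prepared 24–48 h before use and stored at 4 °C. A drug-free compartment was included per isolate. Incubation was 37 °C for 4 weeks. MIC was the lowest level producing 99% (2 log) inhibition of growth.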

[2] = tested on: Mycobacterium tuberculosis variant bovis; test: In vitro activity against Mycobacterium. tuberculosis (strain type-ATCC 27289).at pH 6.6
Method in brief: (§2)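 Twofold serial dilutions (200–3.12 µg/mL) in 7H10 agar with 10% OADC enrichment at pH 6.6, in compartmented plates. Plates were stored at 4 °C and used within 24–48 h. A no-drug compartment served as control for each isolate. Plates were incubated for 4 weeks at 37 °C. MIC was the lowest concentration giving 99% (2 log) growth inhibition.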

[3] = tested on: Mycobacterium tuberculosis variant bovis; test: In vitro activity against Mycobacterium. tuberculosis (strain type-ATCC 27289). at pH 6.6; method in brief: as §2
[4] = tested on: Mycobacterium tuberculosis variant bovis; test: In vitro activity against Mycobacterium. tuberculosis (strain type-ATCC 27289)at pH 5.8.; method in brief: as §1
[5] = tested on: Mycobacterium tuberculosis variant bovis; test: In vitro inhibitory activity against Mycobacterium tuberculosis (strain type-ATCC 27289) at pH 5.8.; method in brief: as §1
[6] = tested on: Mycobacterium tuberculosis variant bovis; test: In vitro inhibitory activity against Mycobacterium tuberculosis (strain type-ATCC 27289). at pH 6.6; method in brief: as §2
[7] = tested on: Mycobacterium tuberculosis variant bovis; test: In vitro activity against Mycobacterium. tuberculosis (strain type-ATCC 27289)at pH 6.6; method in brief: as §2
[8] = tested on: Mycobacterium tuberculosis variant bovis; test: In vitro inhibitory activity against Mycobacterium tuberculosis (strain type-ATCC 27289). at pH 5.8; method in brief: as §1
[9] = tested on: Mycobacterium tuberculosis variant bovis; test: In vitro inhibitory activity against Mycobacterium. tuberculosis (strain type-ATCC 27289).at pH 5.8; method in brief: as §1
[10] = tested on: Mycobacterium tuberculosis variant bovis; test: In vitro inhibitory activity against Mycobacterium. tuberculosis (strain type-ATCC 27289).at pH 6.6; method in brief: as §2

SMILES | MIC [1] [µg/mL] | MIC [2] [µg/mL] | further results
Cc1ccc(OC(=O)c2cnccn2)cc1 | 6.25 (≈ 29.2 µM) | 50 (≈ 233 µM) | –
O=C(OCC(F)(F)F)c1cnccn1 | 25 (≈ 121 µM) | – | MIC [3]: > 200 µg/mL
CCCOC(=O)c1cnccn1 | 6.25 (≈ 37.6 µM) | 25 (≈ 150 µM) | –
O=C(Oc1ccc(-c2ccccc2)cc1)c1cnccn1 | 25 (≈ 90.5 µM) | 100 (≈ 362 µM) | –
O=C(OCCCl)c1cnccn1 | – | – | MIC [4]: 6.25 µg/mL (≈ 33.5 µM)
C=CCOC(=O)c1cnccn1 | < 3.12 | 200 (≈ 1220 µM) | –
CC(C)(C)c1ccc(OC(=O)c2cnccn2)cc1 | 25 (≈ 97.5 µM) | 200 (≈ 780 µM) | –
O=C(O)c1cnccn1 [PYRAZINOIC ACID] | – | – | MIC [5]: 100 µg/mL (≈ 806 µM); MIC [6]: > 200 µg/mL
O=C(Oc1c(F)c(F)c(F)c(F)c1F)c1cnccn1 | 12.5 (≈ 43.1 µM) | – | MIC [7]: 100 µg/mL (≈ 345 µM)
O=C(OCCBr)c1cnccn1 | – | > 200 | –
CN(C)CCOC(=O)c1cnccn1 | – | – | MIC [8]: 12.5 µg/mL (≈ 64 µM); MIC [6]: 200 µg/mL (≈ 1020 µM)
NC(=O)c1cnccn1 [PYRAZINAMIDE] | – | – | MIC [9]: > 200 µg/mL; MIC [10]: > 200 µg/mL
O=C(Oc1ccc([N+](=O)[O-])cc1)c1cnccn1 | 3.12 (≈ 12.7 µM) | 100 (≈ 408 µM) | –
O=C(OC(C(F)(F)F)C(F)(F)F)c1cnccn1 | > 200 | – | –
